Our source for the GI50 values is ChEMBL document CHEMBL3576825, “Antineoplastic agents. 600. From the South Pacific Ocean to the silstatins” (J Nat Prod, 2015).

Where only a bound is given, the exact number is not on record here.

The nature of data set [1]: Cytotoxicity against human KM20L2 cells after 48 hrs by sulforhodamine B assay. It is filed as functional. The note with it: KM-20L2, 48 h. The gist of the method: (§1)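 NCI standard SRB protocol. Cells were seeded in 5% FBS/RPMI-1640 and incubated 24 h, then given serial dilutions of compound for 48 h. Plates were fixed with trichloroacetic acid, stained with sulforhodamine B and read by microplate reader. GI50, the concentration giving a 50% reduction in net protein increase, was calculated from optical density data.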

Another data set relates to DU-145. Briefly: Cytotoxicity against human DU145 cells after 48 hrs by sulforhodamine B assay. It is filed as functional. Particulars: DU-145, 48 h. In a few lines: as §1
A further data set deals with SF-268. Briefly: Cytotoxicity against human SF268 cells after 48 hrs by sulforhodamine B assay. It is filed as functional. Particulars: SF-268, 48 h. In a few lines:
as §1
(In SRB staining, fixed cells bind dye roughly in proportion to their protein.)

Data set [2] can be described thus: Cytotoxicity against human BxPC3 cells after 48 hrs by sulforhodamine B assay. It is filed as functional. Particulars: BXPC-3, 48 h. The gist of the method:
as §1

For a further data set, the system named is NCI-H460. Briefly: Cytotoxicity against human NCI-H460 cells after 48 hrs by sulforhodamine B assay. It is filed as functional. Particulars: NCI-H460, 48 h. The gist of the method: as §1
A further data set deals with MCF7. Briefly: Cytotoxicity against human MCF7 cells after 48 hrs by sulforhodamine B assay. Particulars: MCF7, 48 h. It is filed as functional. The gist of the method:
as §1

The nature of data set [3]: Cytotoxicity against human CRL2221 cells after 48 hrs by sulforhodamine B assay. It counts as cell-based.
Data set [4] in a line: Cytotoxicity against human MCF10A cells after 48 hrs by sulforhodamine B assay. It counts as cell-based, MCF-10A.

What is called GI50 is the concentration that inhibits growth by half.

With `CC(C)C[C@H]1OC(=O)[C@H](C(C)C)NC(=O)[C@H](C)OC(=O)[C@@H](C(C)C)NC(=O)[C@@H](CC(C)C)OC(=O)[C@H]([C@@H](C)O)NC(=O)[C@H](C)OC(=O)[C@@H](C(C)C)NC(=O)[C@@H](CC(C)C)OC(=O)[C@H](C(C)C)NC(=O)[C@H](C)OC(=O)[C@@H](C(C)C)NC1=O`, the concentration for 50% growth inhibition (GI50) was found to be 2.9 nM in data set [1]; 5.2 nM in the data set on DU-145; 2.7 nM in the data set with SF-268; 3.5 nM in data set [2]; 2.8 nM with NCI-H460; 1.9 nM in the data set on MCF7.
Regarding `CC(C)C[C@H]1OC(=O)[C@H](C(C)C)NC(=O)[C@H](C)OC(=O)[C@@H](C(C)C)NC(=O)[C@@H](CC2CCCCC2)OC(=O)[C@H]([C@@H](C)O)NC(=O)[C@H](C)OC(=O)[C@@H](C(C)C)NC(=O)[C@@H](CC(C)C)OC(=O)[C@H](C(C)C)NC(=O)[C@H](C)OC(=O)[C@@H](C(C)C)NC1=O`, the GI50 in data set [1] is 1.7 nM; in the data set with DU-145 it was 2.5 nM; in the data set on SF-268, 2.6 nM; in data set [2], 3.2 nM; in the data set on NCI-H460, 3.3 nM; in the data set on MCF7, 1.5 nM. Moreover, the GI50 at 48 h in data set [3] and in data set [4] was 3.35 nM in each case.
For the molecule `CC(C)C[C@H]1OC(=O)[C@H](Cc2ccc(O)cc2)NC(=O)[C@H](C)OC(=O)[C@@H](C(C)C)NC(=O)[C@@H](CC(C)C)OC(=O)[C@H](C(C)C)NC(=O)[C@H](C)OC(=O)[C@@H](C(C)C)NC(=O)[C@@H](CC(C)C)OC(=O)[C@H](C(C)C)NC(=O)[C@H](C)OC(=O)[C@@H](C(C)C)NC1=O`, the GI50 in data set [1] is 0.9 nM; with DU-145 it was 4.2 nM; in the data set on SF-268, 3.3 nM; in data set [2], 4.1 nM; in the data set with NCI-H460 it was 3 nM; with MCF7, 1.3 nM.
With `CC(C)C[C@H]1OC(=O)[C@H](C(C)C)NC(=O)[C@H](C)OC(=O)[C@@H](C(C)C)NC(=O)[C@@H](CC(C)C)OC(=O)[C@H](C(C)C)NC(=O)[C@H](C)OC(=O)[C@@H](C(C)C)NC(=O)[C@@H](CC2CCCCC2)OC(=O)[C@H](Cc2ccc(OC(C)(C)C)cc2)NC(=O)[C@H](C)OC(=O)[C@@H](C(C)C)NC1=O`, the GI50 in data set [1] is 40 nM; in the data set with DU-145, 30 nM; in the data set on SF-268, 46 nM; in data set [2] it was 68 nM; in the data set on NCI-H460, 91 nM; in the data set with MCF7, 24 nM.
Turning to `CC(C)C[C@H]1OC(=O)[C@H](C(C)C)NC(=O)[C@H](C)OC(=O)[C@@H](C(C)C)NC(=O)[C@@H](CC(C)C)OC(=O)[C@H](C(C)C)NC(=O)[C@H](C)OC(=O)[C@@H](C(C)C)NC(=O)[C@@H](CC2CCCCC2)OC(=O)[C@H](Cc2ccc(O)cc2)NC(=O)[C@H](C)OC(=O)[C@@H](C(C)C)NC1=O`, the GI50 turned out to be 1.7 nM in data set [1]; 4.3 nM in the data set with DU-145; 2.4 nM in the data set with SF-268; 4.8 nM in data set [2]; 3.2 nM with NCI-H460; 0.88 nM in the data set on MCF7.
For `CC(C)[C@@H]1NC(=O)[C@H](C)OC(=O)[C@@H](C(C)C)NC(=O)[C@@H](CC2CCCCC2)OC(=O)[C@H](C(C)C)NC(=O)[C@H](C)OC(=O)[C@@H](C(C)C)NC(=O)[C@@H](CC2CCCCC2)OC(=O)[C@H](Cc2ccc(OC(C)(C)C)cc2)NC(=O)[C@H](C)OC(=O)[C@@H](C(C)C)NC(=O)[C@@H](CC2CCCCC2)OC1=O`, the GI50 (in data set [1]; with DU-145; in the data set on SF-268; in data set [2]; in the data set on NCI-H460; in the data set on MCF7) was above 717 nM each time.
Take `CC(C)C[C@H]1OC(=O)[C@H](C(C)C)NC(=O)[C@H](C)OC(=O)[C@@H](C(C)C)NC(=O)[C@@H](CC2CCCCC2)OC(=O)[C@H]([C@@H](C)OC(C)(C)C)NC(=O)[C@H](C)OC(=O)[C@@H](C(C)C)NC(=O)[C@@H](CC(C)C)OC(=O)[C@H](C(C)C)NC(=O)[C@H](C)OC(=O)[C@@H](C(C)C)NC1=O`: the GI50 turned out to be 1.9 nM in data set [1]; 5.6 nM in the data set on DU-145; 3.2 nM with SF-268; 18 nM in data set [2]; 7.2 nM in the data set on NCI-H460; 0.79 nM with MCF7.
Turning to `CC(C)C[C@H]1OC(=O)[C@H](C(C)C)NC(=O)[C@H](C)OC(=O)[C@@H](C(C)C)NC(=O)[C@@H](CC(C)C)OC(=O)[C@H](C(C)C)NC(=O)[C@H](C)OC(=O)[C@@H](C(C)C)NC(=O)[C@@H](CC(C)C)OC(=O)[C@H](C(C)C)NC(=O)[C@H](C)OC(=O)[C@@H](C(C)C)NC1=O`, the GI50 in data set [1] came out at 0.14 nM; in the data set with DU-145 it was 0.36 nM; with SF-268, 0.18 nM; in data set [2], 0.69 nM; in the data set on NCI-H460, 0.61 nM; with MCF7 it was 0.095 nM.
For `CC(C)C[C@H]1OC(=O)[C@H](C(C)C)NC(=O)[C@H](C)OC(=O)[C@@H](C(C)C)NC(=O)[C@@H](CC2CCCCC2)OC(=O)[C@H]([C@@H](C)OC(=O)CCCN(C)C(=O)OCc2ccc(O[C@@H]3O[C@H](C(=O)O)[C@@H](O)[C@H](O)[C@H]3O)c([N+](=O)[O-])c2)NC(=O)[C@H](C)OC(=O)[C@@H](C(C)C)NC(=O)[C@@H](CC(C)C)OC(=O)[C@H](C(C)C)NC(=O)[C@H](C)OC(=O)[C@@H](C(C)C)NC1=O`, the GI50 in data set [1] turned out to be 24 nM; with DU-145, 78.1 nM; in the data set on SF-268, 30 nM; in data set [2], 120 nM; in the data set with NCI-H460, 42 nM; with MCF7, 18.6 nM. Besides, the GI50 at 48 h amounted to 30 nM in data set [3] and 150 nM in data set [4].
In the case of `CC(C)[C@@H]1NC(=O)[C@H](C)OC(=O)[C@@H](C(C)C)NC(=O)[C@@H](CC2CCCCC2)OC(=O)[C@H](C(C)C)NC(=O)[C@H](C)OC(=O)[C@@H](C(C)C)NC(=O)[C@@H](CC2CCCCC2)OC(=O)[C@H](C(C)C)NC(=O)[C@H](C)OC(=O)[C@@H](C(C)C)NC(=O)[C@@H](CC2CCCCC2)OC1=O`, the GI50 was 141 nM in data set [1]; 173 nM in the data set on DU-145; 63.6 nM in the data set on SF-268; 392 nM in data set [2]; 314 nM with NCI-H460; 141 nM in the data set with MCF7.
`CC(C)[C@@H]1NC(=O)[C@H](C)OC(=O)[C@@H](C(C)C)NC(=O)[C@@H](CC2CCCCC2)OC(=O)[C@H](C(C)C)NC(=O)[C@H](C)OC(=O)[C@@H](C(C)C)NC(=O)[C@@H](CC2CCCCC2)OC(=O)[C@H](Cc2ccc(O)cc2)NC(=O)[C@H](C)OC(=O)[C@@H](C(C)C)NC(=O)[C@@H](CC2CCCCC2)OC1=O`: the GI50 in data set [1] was found to be 67.3 nM; in the data set with DU-145 it was 164 nM; in the data set on SF-268, 37.4 nM; in data set [2], 396 nM; with NCI-H460, 239 nM; in the data set on MCF7, 89.7 nM.
For `CC(C)C[C@H]1OC(=O)[C@H](Cc2ccc(OC(C)(C)C)cc2)NC(=O)[C@H](C)OC(=O)[C@@H](C(C)C)NC(=O)[C@@H](CC(C)C)OC(=O)[C@H](C(C)C)NC(=O)[C@H](C)OC(=O)[C@@H](C(C)C)NC(=O)[C@@H](CC(C)C)OC(=O)[C@H](C(C)C)NC(=O)[C@H](C)OC(=O)[C@@H](C(C)C)NC1=O`, the 50% growth inhibitory concentration (GI50) turned out to be 3.8 nM in data set [1]; 8.6 nM in the data set on DU-145; 2 nM in the data set on SF-268; 24 nM in data set [2]; 23 nM with NCI-H460; 3.3 nM in the data set with MCF7.
With `CC[C@H](C)[C@H]1OC(=O)[C@H](C(C)C)NC(=O)[C@H](C)OC(=O)[C@@H](C(C)C)NC(=O)[C@@H]([C@@H](C)CC)OC(=O)[C@H](C(C)C)NC(=O)[C@H](C)OC(=O)[C@@H](C(C)C)NC(=O)[C@@H](CC(C)C)OC(=O)[C@H](C(C)C)NC(=O)[C@H](C)OC(=O)[C@@H](C(C)C)NC1=O`, the GI50 stood at 0.23 nM in data set [1]; 0.75 nM in the data set on DU-145; 1.6 nM with SF-268; 0.29 nM in data set [2]; 0.39 nM in the data set on NCI-H460; 0.27 nM in the data set on MCF7.
On to `CC(C)[C@@H]1NC(=O)[C@H](C)OC(=O)[C@@H](C(C)C)NC(=O)[C@@H](CC2CCCCC2)OC(=O)[C@H]([C@@H](C)O)NC(=O)[C@H](C)OC(=O)[C@@H](C(C)C)NC(=O)[C@@H](CC2CCCCC2)OC(=O)[C@H](C(C)C)NC(=O)[C@H](C)OC(=O)[C@@H](C(C)C)NC(=O)[C@@H](CC2CCCCC2)OC1=O`, for which the GI50 in data set [1] was found to be 3.4 nM; with DU-145, 3.9 nM; with SF-268 it was 3.4 nM; in data set [2] it was 24 nM; in the data set with NCI-H460 it was 16 nM; in the data set on MCF7 it was 2.4 nM.
For the molecule `CC(C)[C@@H]1NC(=O)[C@H](C)OC(=O)[C@@H](C(C)C)NC(=O)[C@@H](CC2CCCCC2)OC(=O)[C@H]([C@@H](C)OC(C)(C)C)NC(=O)[C@H](C)OC(=O)[C@@H](C(C)C)NC(=O)[C@@H](CC2CCCCC2)OC(=O)[C@H](C(C)C)NC(=O)[C@H](C)OC(=O)[C@@H](C(C)C)NC(=O)[C@@H](CC2CCCCC2)OC1=O`, the GI50 came to 60 nM in data set [1]; 90 nM in the data set with DU-145; 56.3 nM in the data set on SF-268; 135 nM in data set [2]; 240 nM with NCI-H460; 56.3 nM in the data set with MCF7.
Regarding `CC[C@H](C)[C@H]1OC(=O)[C@H](C(C)C)NC(=O)[C@H](C)OC(=O)[C@@H](C(C)C)NC(=O)[C@@H]([C@@H](C)CC)OC(=O)[C@H](C(C)C)NC(=O)[C@H](C)OC(=O)[C@@H](C(C)C)NC(=O)[C@@H]([C@@H](C)CC)OC(=O)[C@H](C(C)C)NC(=O)[C@H](C)OC(=O)[C@@H](C(C)C)NC1=O` [BACILLISTATIN 1], the GI50 in data set [1] worked out at 0.75 nM; in the data set with DU-145, 1.3 nM; in the data set with SF-268, 0.39 nM; in data set [2], 0.82 nM; with NCI-H460 it was 1.2 nM; in the data set on MCF7, 0.53 nM.
